Data from ChEMBL document CHEMBL2150901, “Synthesis and biological activity of tricyclic cycloalkylimidazo-, pyrimido- and diazepinopurinediones” (Eur J Med Chem, 2011).
Active and inactive are the calls of the source. The rule behind the calls is not given here.

Columns and labels:
Adenosine receptor A3 = biological target: T1, Adenosine receptor A3 (Homo sapiens, UniProt P0DMS8); test: Displacement of [3H]PSB-11 from human recombinant adenosine A3 receptor expressed in CHO cells; type: cell-based
T1 sequence (P0DMS8 whole entry): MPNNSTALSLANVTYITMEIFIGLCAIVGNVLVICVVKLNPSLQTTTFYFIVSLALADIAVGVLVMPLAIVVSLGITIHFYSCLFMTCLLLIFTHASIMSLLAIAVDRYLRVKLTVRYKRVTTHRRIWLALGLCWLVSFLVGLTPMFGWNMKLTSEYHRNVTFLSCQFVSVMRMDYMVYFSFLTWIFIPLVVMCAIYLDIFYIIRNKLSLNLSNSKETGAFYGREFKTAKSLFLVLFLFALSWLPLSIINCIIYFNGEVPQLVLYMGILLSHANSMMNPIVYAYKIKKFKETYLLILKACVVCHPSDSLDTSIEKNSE

[1] = biological target: T2, Adenosine receptor A3 (Homo sapiens) (UniProt P0DMS8); test: Displacement of [3H]PSB-11 from human recombinant adenosine A3 receptor expressed in CHO cells at 10 uM; type: cell-based
T2 sequence (whole entry): T1 sequence (P0DMS8 whole entry)
How it was run: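 CHO cell membranes expressing the human receptor. Radioligands: A1 [3H]CCPA; A2B [3H]ZM241385 or [3H]PSB-603; A3 [3H]PSB-11. […] Potent compounds run at 6–7 concentrations spanning 3 orders of magnitude; Ki ± SEM.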

Mus musculus [2] = test: Anticonvulsant activity in F1 albino mouse assessed as protection against maximal electroshock-induced seizures at 300 mg/kg, ip after 0.5 hrs; type: functional, organism-based; design: dose 300 mg/kg
How it was run: (§1)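 Male albino F-1 mice (18–25 g), groups of 1–5 (rotorod 2–8). Compound given ip as a suspension in 0.5% methylcellulose at 30, 100 and 300 mg/kg. Seizures by maximal electroshock or subcutaneous pentylenetetrazole; neurotoxicity by rotorod. Read at 0.5 and 4 h, with some at 0.25, 1 and 2 h. Value is the minimum active dose, with protected (or toxic)/tested animals.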

Mus musculus [3] = test: Anticonvulsant activity in F1 albino mouse assessed as protection against maximal electroshock-induced seizures at 300 mg/kg, ip after 1 hr; type: functional, organism-based; design: dose 300 mg/kg; how it was run: as §1
Mus musculus [4] = test: Anticonvulsant activity in F1 albino mouse assessed as protection against subcutaneous pentylenetetrazole-induced seizures at 300 mg/kg, ip after 0.25 hrs; type: functional, organism-based; design: dose 300 mg/kg; how it was run: as §1
Mus musculus [5] = test: Anticonvulsant activity in F1 albino mouse assessed as protection against subcutaneous pentylenetetrazole-induced seizures at 300 mg/kg, ip after 4 hrs; type: functional, organism-based; design: dose 300 mg/kg; how it was run: as §1
Mus musculus [6] = test: Neurotoxicity in F1 albino mouse assessed as minimal motor impairment at 300 mg/kg, ip after 0.25 hrs by rotorod test; type: toxicity, organism-based; design: dose 300 mg/kg, route intraperitoneal; details: in vivo; how it was run: as §1
Mus musculus [7] = test: Neurotoxicity in F1 albino mouse assessed as minimal motor impairment at 300 mg/kg, ip after 4 hrs by rotorod test; type: toxicity, organism-based; design: dose 300 mg/kg, route intraperitoneal; details: in vivo; how it was run: as §1
Rattus norvegicus [8] = test: Anticonvulsant activity in Sprague-Dawley albino rat assessed as protection against maximal electroshock-induced seizures at 30 mg/kg, po after 1 hr; type: functional, organism-based; design: dose 30 mg/kg
How it was run: (§2)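 Male Sprague-Dawley albino rats (100–150 g), groups of 4. Oral suspension in 0.5% methylcellulose/water. Protection assessed by maximal electroshock or subcutaneous pentylenetetrazole; motor impairment by rotorod. Time points 0.25–4 h. Value is protected (or toxic)/tested animals.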

Rattus norvegicus [9] = test: Anticonvulsant activity in Sprague-Dawley albino rat assessed as protection against maximal electroshock-induced seizures at 30 mg/kg, po after 4 hrs; type: functional, organism-based; design: dose 30 mg/kg; how it was run: as §2
Rattus norvegicus [10] = test: Anticonvulsant activity in Sprague-Dawley albino rat assessed as protection against subcutaneous pentylenetetrazole-induced seizures at 50 mg/kg, po after 0.25 hrs; type: functional, organism-based; design: dose 50 mg/kg; how it was run: as §2
Rattus norvegicus [11] = test: Anticonvulsant activity in Sprague-Dawley albino rat assessed as protection against subcutaneous pentylenetetrazole-induced seizures at 50 mg/kg, po after 0.5 hrs; type: functional, organism-based; design: dose 50 mg/kg; how it was run: as §2
Rattus norvegicus [12] = test: Anticonvulsant activity in Sprague-Dawley albino rat assessed as protection against subcutaneous pentylenetetrazole-induced seizures at 50 mg/kg, po after 1 hr; type: functional, organism-based; design: dose 50 mg/kg; how it was run: as §2
Rattus norvegicus [13] = test: Anticonvulsant activity in Sprague-Dawley albino rat assessed as protection against subcutaneous pentylenetetrazole-induced seizures at 50 mg/kg, po after 2 hrs; type: functional, organism-based; design: dose 50 mg/kg; how it was run: as §2
Rattus norvegicus [14] = test: Anticonvulsant activity in Sprague-Dawley albino rat assessed as protection against subcutaneous pentylenetetrazole-induced seizures at 50 mg/kg, po after 4 hrs; type: functional, organism-based; design: dose 50 mg/kg; how it was run: as §2
Rattus norvegicus [15] = test: Neurotoxicity in Sprague-Dawley albino rat assessed as minimal motor impairment at 30 mg/kg, po after 0.25 hrs by rotorod test; type: toxicity, organism-based; design: dose 30 mg/kg, route oral; details: in vivo; how it was run: as §2
Rattus norvegicus [16] = test: Neurotoxicity in Sprague-Dawley albino rat assessed as minimal motor impairment at 30 mg/kg, po after 1 hr by rotorod test; type: toxicity, organism-based; design: dose 30 mg/kg, route oral; details: in vivo; how it was run: as §2
Adenosine receptor A2a [17] = biological target: Adenosine receptor A2a (Homo sapiens, UniProt P29274); test: Displacement of [3H]MSX-2 from human recombinant adenosine A2A receptor expressed in CHO cells; type: cell-based
Chain of Adenosine receptor A2a (Homo sapiens, UniProt P29274) (P29274 whole entry): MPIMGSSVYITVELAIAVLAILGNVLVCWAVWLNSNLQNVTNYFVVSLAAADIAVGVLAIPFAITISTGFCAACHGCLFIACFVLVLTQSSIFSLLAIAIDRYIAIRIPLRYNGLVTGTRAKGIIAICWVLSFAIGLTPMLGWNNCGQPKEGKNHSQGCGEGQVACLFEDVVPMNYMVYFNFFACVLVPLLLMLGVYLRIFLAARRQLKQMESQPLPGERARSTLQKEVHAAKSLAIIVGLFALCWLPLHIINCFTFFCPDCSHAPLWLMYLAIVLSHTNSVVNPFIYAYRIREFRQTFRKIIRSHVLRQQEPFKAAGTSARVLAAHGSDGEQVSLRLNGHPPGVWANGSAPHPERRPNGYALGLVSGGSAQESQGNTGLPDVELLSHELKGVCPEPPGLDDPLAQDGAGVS

Adenosine receptor A1 [18] = biological target: T3, Adenosine receptor A1 (Homo sapiens, UniProt P30542); test: Displacement of [3H]CCPA from human recombinant adenosine A1 receptor expressed in CHO cells; type: cell-based
T3 sequence (P30542 whole entry): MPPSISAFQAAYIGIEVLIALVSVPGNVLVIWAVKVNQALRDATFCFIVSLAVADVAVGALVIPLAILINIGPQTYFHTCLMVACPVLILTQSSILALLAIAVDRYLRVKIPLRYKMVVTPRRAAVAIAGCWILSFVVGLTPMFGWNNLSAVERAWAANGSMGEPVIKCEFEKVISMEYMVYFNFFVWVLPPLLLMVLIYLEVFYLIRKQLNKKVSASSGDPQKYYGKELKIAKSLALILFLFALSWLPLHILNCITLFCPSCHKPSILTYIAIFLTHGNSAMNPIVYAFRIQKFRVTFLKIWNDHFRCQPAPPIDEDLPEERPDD

Rattus norvegicus [19] = species: Rattus norvegicus; test: Selectivity ratio of Ki for adenosine A1 receptor in rat brain cortical membrane to Ki for adenosine A2A receptor in rat brain striatal membrane; type: cell membranes
How it was run: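 Ki ratios from radioligand competition binding. Rat A1 used brain cortical membranes and rat A2A used brain striatal membranes. Human A1 and A2A used membranes of CHO cells expressing the receptors. A1 radioligand [³H]CCPA; A2A radioligand [³H]MSX-2. Potent compounds were tested at 6–7 concentrations spanning 3 orders of magnitude.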

Adenosine receptor A2a [20] = biological target: Adenosine receptor A2a (Rattus norvegicus, UniProt P30543); test: Displacement of [3H]MSX-2 from adenosine A2A receptor in rat brain striatal membrane; type: cell membranes
Chain of Adenosine receptor A2a (Rattus norvegicus, UniProt P30543) (P30543 whole entry): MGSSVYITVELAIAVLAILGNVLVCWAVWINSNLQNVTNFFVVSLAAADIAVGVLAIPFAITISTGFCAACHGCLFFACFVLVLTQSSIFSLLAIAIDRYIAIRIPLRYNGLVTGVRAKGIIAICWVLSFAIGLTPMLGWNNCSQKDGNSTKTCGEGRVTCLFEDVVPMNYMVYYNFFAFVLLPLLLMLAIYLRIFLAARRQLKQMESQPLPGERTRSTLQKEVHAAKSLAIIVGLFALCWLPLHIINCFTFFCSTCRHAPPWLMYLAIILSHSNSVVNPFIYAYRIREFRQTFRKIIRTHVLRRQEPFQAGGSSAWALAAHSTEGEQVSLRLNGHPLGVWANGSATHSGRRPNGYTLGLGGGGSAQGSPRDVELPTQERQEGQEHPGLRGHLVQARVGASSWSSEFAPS

Adenosine receptor A1 [21] = biological target: T4, Adenosine receptor A1 (Rattus norvegicus, UniProt P25099); test: Displacement of [3H]CCPA from adenosine A1 receptor in rat brain cortical membrane; type: cell membranes
T4 sequence (P25099 whole entry): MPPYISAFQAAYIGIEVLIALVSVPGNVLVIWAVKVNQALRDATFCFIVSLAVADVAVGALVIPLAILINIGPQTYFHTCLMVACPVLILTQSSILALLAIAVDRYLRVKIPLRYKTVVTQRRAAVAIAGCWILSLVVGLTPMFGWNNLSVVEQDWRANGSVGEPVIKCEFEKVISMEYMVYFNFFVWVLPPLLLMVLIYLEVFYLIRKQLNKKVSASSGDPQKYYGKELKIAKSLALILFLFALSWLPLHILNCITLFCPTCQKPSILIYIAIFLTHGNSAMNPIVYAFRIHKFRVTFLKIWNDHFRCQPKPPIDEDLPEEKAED

Cn1c(=O)c2c(nc3n2CCCN3CC2CC2)n(C)c1=O
Ki (Adenosine receptor A3): > 10 µM
inhibition [1]: 1%
Activity (Mus musculus [2]): Active
Activity (Mus musculus [3]): inactive
Activity (Mus musculus [4]): inactive
Activity (Mus musculus [5]): inactive
Activity (Mus musculus [6]): Non-toxic
Activity (Mus musculus [7]): Non-toxic
Activity (Rattus norvegicus [8]): inactive
Activity (Rattus norvegicus [9]): inactive
Activity (Rattus norvegicus [10]): inactive
Activity (Rattus norvegicus [11]): inactive
Activity (Rattus norvegicus [12]): inactive
Activity (Rattus norvegicus [13]): inactive
Activity (Rattus norvegicus [14]): inactive
Activity (Rattus norvegicus [15]): Non-toxic
Activity (Rattus norvegicus [16]): Non-toxic
Ki (Adenosine receptor A2a [17]): 0.417 µM
Ki (Adenosine receptor A1 [18]): 7.13 µM
Ratio Ki (Rattus norvegicus [19]): 2
Ki (Adenosine receptor A2a [20]): 0.98 µM
Ki (Adenosine receptor A1 [21]): 2.39 µM
